The nature of data set [1]: Stability in rat plasma assessed as compound remaining at 40 uM incubated for 6 hrs. Format: ADME, cell-free.
Data set [2] in a line: Tmax in female Beagle dog at 2 mg/kg,iv measured upto 24 hrs. Format: ADME, organism-based, Canis lupus familiaris. Conditions: in vivo.
The nature of data set [3]: Stability in dog plasma assessed as compound remaining at 40 uM incubated for 6 hrs. The data set is classed as ADME, cell-free, Canis lupus familiaris.
Data set [4] can be described thus: Tmax in male rat at 8 mg/kg,iv measured upto 24 hrs. Format: ADME, organism-based. The following applies: in vivo.
Data set [5] can be described thus: MRT (0 to infinity) in Beagle dog at 1 mg/kg,iv measured upto 24 hrs. The following applies: in vivo. The data set is classed as ADME, organism-based, Canis lupus familiaris.
Data set [6] is described as follows: Stability in human plasma assessed as compound remaining at 40 uM incubated for 6 hrs. Format: ADME, cell-free.
Data set [7] concerns NCI-H23. As to the kind of experiment: Antiproliferative activity against human NCI-H23 cells assessed inhibition of cell growth incubated for 72 hrs by SRB assay. The data set is classed as functional, cell-based. The following applies: NCI-H23, 72 h.
For data set [8], the system named is 4T1. As to the kind of experiment: Antitumor activity against mouse 4T1 cells implanted in BALB/c mouse assessed as decrease in serum TIMP-1 level at 20 mg/kg,iv administrated once per week for 4 weeks by ELISA. Format: functional, organism-based. The procedure, abridged:
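4T1 fat-pad model in BALB/c mice, iv 5–20 mg/kg once weekly for 4 weeks, with vehicle and naive groups; serum MMP9, TIMP-1, IL-6 and S100A9 measured by mouse ELISA kits.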

The nature of data set [9]: Tmax in mouse tumor implanted with mouse 4T1 cells at 10 mg/kg,iv measured upto 72 hrs. Format: ADME, organism-based, Neoplasm.
A short description of data set [10]: Drug metabolism in rat urine assessed as metabolite docetaxel formation at 4 mg/kg,iv measured after 24 hrs. Format: ADME, organism-based. Conditions: in vivo.
Data set [11] is described as follows: Clearance in female Beagle dog at 2 mg/kg,iv measured upto 24 hrs. Format: ADME, organism-based, Canis lupus familiaris. The following applies: in vivo. The procedure, abridged:
(§1)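 Beagle dogs were given a single iv infusion at 1, 2 or 4 mg/kg. Plasma parent drug and released docetaxel were followed over time. Cmax, Tmax, AUC, MRT, t1/2, CL and Vss were reported by sex and for all dogs combined.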

In data set [12] the test system is 4T1. As to the kind of experiment: Antitumor activity against mouse 4T1 cells xenografted with BALB/c mouse assessed as decrease in lung metastasis at 10 mg/kg,iv administrated once per week for 4 weeks. Format: functional, organism-based. The essentials: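 4T1 cells injected into the mammary fat pad of BALB/c mice; iv saline vehicle or 5, 10 or 20 mg/kg once weekly for 4 weeks; body weight, tumour volume, tumour weight, lung metastatic nodule count and metastasis score recorded; n = 10, mean ± SEM, ANOVA and Student's t test.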

Data set [13] in a line: AUC (0-t) in female Beagle dog at 4 mg/kg,iv measured upto 24 hrs. The following applies: in vivo. Also on record: dose 4 mg/kg, time < 24 hrs, route iv. Format: ADME, organism-based, Canis lupus familiaris. The procedure, abridged:
(§2)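 Single iv dose: rats 2, 4 or 8 mg/kg by intravenous injection; Beagle dogs 1, 2 or 4 mg/kg by intravenous infusion. Plasma concentration–time data were analysed by sex and pooled. Reported parameters: Cmax, Tmax, AUC0−t, AUC0−∞, MRT0−∞, t1/2, CL, Vss, given as mean ± SD.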

Data set [14] in a line: Half life in female Beagle dog at 1 mg/kg,iv measured upto 24 hrs. The data set is classed as ADME, organism-based, Canis lupus familiaris. Conditions: in vivo.
A short description of data set [15]: Stability in rat plasma assessed as compound remaining at 1 uM incubated for 6 hrs. The data set is classed as ADME, cell-free.
A short description of data set [16]: AUC (0-t) in male rat at 8 mg/kg,iv measured upto 24 hrs. Format: ADME, organism-based. Also on record: time < 24 hrs, dose 8 mg/kg, route iv. Conditions: in vivo. The essentials:
as §2

The nature of data set [17]: Half life in male Beagle dog at 2 mg/kg,iv measured upto 24 hrs. Conditions: in vivo. Format: ADME, organism-based, Canis lupus familiaris.
Data set [18] is described as follows: Toxicity in BALB/c mouse xenografted with mouse 4T1 cells assessed as decrease in body weight at 10 mg/kg,iv administrated with doxorubicin combination once per week for 4 weeks. Format: organism-based. Conditions: in vivo, 672 h.
Data set [19] concerns 4T1. As to the kind of experiment: Antitumor activity against mouse 4T1 cells implanted in BALB/c mouse assessed as decrease in spleen MDSC cells at 20 mg/kg,iv measured after 28 days (reference value: 38%). The data set is classed as functional. Conditions: time 28 day. Also on record: scale not given: the % may be the effect or the level left.
Data set [20] can be described thus: MRT (0 to infinity) in rat at 4 mg/kg,iv measured upto 24 hrs. Format: ADME, organism-based. Conditions: in vivo.
The nature of data set [21]: Toxicity in BALB/c mouse xenografted with mouse 4T1 cells assessed as decrease in body weight at 10 mg/kg,iv administrated once per week for 4 weeks. The data set is classed as organism-based. The following applies: in vivo, 672 h.
Data set [22] can be described thus: AUC (0-t) in male rat at 4 mg/kg,iv measured upto 24 hrs. The data set is classed as ADME, organism-based. Also on record: time < 24 hrs, dose 4 mg/kg, route iv. Conditions: in vivo. The essentials: as §2
Data set [23] deals with BT-474. As to the kind of experiment: Antiproliferative activity against human BT-474 cells assessed inhibition of cell growth incubated for 72 hrs by SRB assay. The data set is classed as functional, cell-based. Conditions: BT-474, 72 h.
Data set [24] can be described thus: Volume of distribution at steady state in male rat at 8 mg/kg,iv measured upto 24 hrs. Format: ADME, organism-based. The following applies: in vivo, read-out: Vdss.
Data set [25] in a line: MRT (0 to infinity) in male Beagle dog at 1 mg/kg,iv measured upto 24 hrs. Format: ADME, organism-based, Canis lupus familiaris. Conditions: in vivo.
The nature of data set [26]: AUC (0-infinity) in male rat at 8 mg/kg,iv measured upto 24 hrs. Also on record: dose 8 mg/kg, time < 24 hrs, route iv. Conditions: in vivo. The data set is classed as ADME, organism-based. The essentials: as §2
For data set [27], the target named is Cytochrome P450 3A4 (Homo sapiens, UniProt P08684). As to the kind of experiment: Inhibition of CYP3A4 in human liver microsomes using probe substrate at 0.1 to 100 uM in presence of NADPH. The data set is classed as ADME, Microsome. The following applies: dose 0.1-100 µM.
Sequence of Cytochrome P450 3A4 (P08684 whole entry): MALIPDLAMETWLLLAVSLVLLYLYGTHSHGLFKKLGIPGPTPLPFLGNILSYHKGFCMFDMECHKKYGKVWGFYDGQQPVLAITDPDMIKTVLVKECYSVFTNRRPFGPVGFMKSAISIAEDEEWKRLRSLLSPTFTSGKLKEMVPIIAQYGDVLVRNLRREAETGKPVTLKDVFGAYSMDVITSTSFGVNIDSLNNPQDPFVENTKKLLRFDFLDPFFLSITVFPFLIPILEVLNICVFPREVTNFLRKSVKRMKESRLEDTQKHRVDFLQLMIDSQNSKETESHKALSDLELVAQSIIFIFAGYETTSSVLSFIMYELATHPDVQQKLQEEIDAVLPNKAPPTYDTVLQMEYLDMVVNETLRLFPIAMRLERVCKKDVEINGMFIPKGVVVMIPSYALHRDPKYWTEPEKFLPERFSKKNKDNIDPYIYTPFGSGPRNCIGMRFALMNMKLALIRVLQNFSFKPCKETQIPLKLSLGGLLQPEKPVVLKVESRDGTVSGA
The nature of data set [28]: AUC (0-infinity) in male Beagle dog at 2 mg/kg,iv measured upto 24 hrs. Format: ADME, organism-based, Canis lupus familiaris. Conditions: in vivo. Also on record: time < 24 hrs, dose 2 mg/kg, route iv. The essentials: as §2
Data set [29] is described as follows: Drug metabolism in human hepatocytes assessed as docetaxel metabolite formation at 20 uM incubated for 180 mins. The data set is classed as ADME, cell-based, Hepatocyte. Conditions: 3 h.
A short description of data set [30]: Cmax in Beagle dog at 4 mg/kg,iv measured upto 24 hrs. Format: ADME, organism-based, Canis lupus familiaris. Conditions: in vivo. Also on record: dose 4 mg/kg, time < 24 hrs, route iv. The essentials:
as §1

Data set [31] in a line: Drug metabolism in rat bile assessed as metabolite MDA-205 formation at 4 mg/kg,iv measured after 24 hrs. The following applies: in vivo. Format: ADME, organism-based.
The test system of data set [32] is 4T1. As to the kind of experiment: Antitumor activity against mouse 4T1 cells implanted in BALB/c mouse assessed as increase in tumor NOD1 expression level at 5.7 mg/kg,iv administrated once per week for 4 weeks in presence of MDA-205 by western blot assay. Format: functional, organism-based. The procedure, abridged: (§3)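 Tumour-bearing BALB/c mice (4T1 cells into mammary fat pad) given iv saline vehicle or test agents once weekly for 4 weeks. Tumours excised and probed by western blot for MMP9, MMP2 and NOD1, β-actin as loading control. Bands averaged over five mice per group; representative of two independent experiments.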

The subject of data set [33] is 4T1. As to the kind of experiment: Antitumor activity against mouse 4T1 cells implanted in BALB/c mouse assessed as increase in tumor NOD1 expression level at 5.7 mg/kg,iv administrated once per week for 4 weeks in presence of compound 5b by western blot assay. Format: functional, organism-based. The procedure, abridged: as §3
The test system of data set [34] is 4T1. As to the kind of experiment: Antitumor activity against mouse 4T1 cells implanted in BALB/c mouse assessed as decrease in neutrophil in peripheral blood at 11.4 mg/kg,iv administrated qd for 2 days by blood smear staining microscopic analysis. Format: functional, organism-based. The following applies: time 2.0 day. The procedure, abridged:
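On day 19 after 4T1 implantation, mice were randomized into five groups and given iv vehicle or test article, plus ip C12-iE-DAP (50 μg/mouse) and MDP (100 μg/mouse), once daily for 2 days. Mice were killed 6 h later. Peripheral blood neutrophils/leukocytes were counted on stained blood smears at 1000×.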

Data set [35] concerns 4T1. As to the kind of experiment: Antitumor activity against mouse 4T1 cells implanted in BALB/c mouse assessed as increase in tumor NOD1 expression level at 5.7 mg/kg,iv administrated once per week for 4 weeks by western blot assay. The data set is classed as functional, organism-based. The procedure, abridged:
as §3

Activity calls are given as the source filed them. The rule behind the calls is not given here.

`CC(=O)O[C@@]12CO[C@@H]1C[C@H](O)[C@@]1(C)C(=O)[C@H](O)C3=C(C)[C@@H](OC(=O)[C@H](OC(=O)CCC(=O)NCCCC[C@H](NC(=O)CC[C@@H](NC(=O)[C@H](C)NC(=O)/C=C/c4ccc(F)cc4Cl)C(N)=O)C(=O)O)[C@@H](NC(=O)OC(C)(C)C)c4ccccc4)C[C@@](O)([C@@H](OC(=O)c4ccccc4)[C@H]21)C3(C)C`: the Stability result in data set [1], in [3], in data set [6] and in data set [15] was “Stable” throughout. Also, the Tmax in data set [2] came out at 30 min; in data set [4], 4.98 min; in data set [9], 15 min. For the same compound, the MRT inf in data set [5] was 15.2 min; in data set [20], 19.1 min; in [25], 12.1 min. Moreover, the IC50 in data set [7] and in data set [23] was 16.3 nM each time. The outcome in data set [8] and in data set [12] was Active. The Drug metabolism result in data set [10], in [29] and in [31] was “Metabolite_Detected” in each case. This compound showed a clearance in [11] of 5.04 mL/min/kg. For the same compound, the AUC(0-t) at 24 h in data set [13] was 20300 ng·h/mL; in [16] it was 52300 ng·h/mL; in data set [22], 20700 ng·h/mL. For the same compound, the half-life was 29 min in data set [14] and 30.2 min in [17]. Further, the Activity result in [18] is on record as “Toxic”; in data set [19], 10.1%; in [21], “Toxic”. In data set [24], the Vd stood at 0.096 L/kg. For the same compound, the AUC(0-inf) was 52800 ng·h/mL in [26] and 4890 ng·h/mL in [28]. Besides, the “inhibition (INH)” value in data set [27] is “Not Active”. Besides, the peak level in data set [30] (Cmax) was 30100 ng/mL.

Take `CC(=O)O[C@@]12CO[C@@H]1C[C@H](O)[C@@]1(C)C(=O)[C@H](O)C3=C(C)[C@@H](OC(=O)[C@H](O)[C@@H](NC(=O)OC(C)(C)C)c4ccccc4)C[C@@](O)([C@@H](OC(=O)c4ccccc4)[C@H]21)C3(C)C` [DOCETAXEL ANHYDROUS]: the result in data set [32], in [33] and in [35] was inactive. Also, the result in data set [34] was Active.

The values above are taken from ChEMBL document CHEMBL5252546, “Salutaxel, a Conjugate of Docetaxel and a Muramyl Dipeptide (MDP) Analogue, Acts as Multifunctional Prodrug That Inhibits Tumor Growth and Metastasis” (J Med Chem, 2018).
